These results are taken from the EternaBench riboswitch data.

In this data set the test system is MS2 coat protein. Put plainly: apparent Kd, MS2 coat protein; higher = weaker binding; RNA-MaP array; FMN 200 µM where present. The essentials:
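Each design was made on Illumina sequencing-chip clusters by stalled E. coli RNA polymerase and titrated with SNAP-549-labelled MS2 coat protein from 0.7 or 1.5 nM, doubling to 3 µM, in the absence and then the presence of constant ligand. The buffer was 100 mM Tris-HCl pH 7.5, 80 mM KCl, 4 mM MgCl2, BSA, DTT, yeast tRNA and Tween-20. The apparent Kd is the median of filtered per-cluster fits of binding curves, with green signal normalised to red-channel RNA signal and control-cluster median Fmax.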

[1] abbreviates: designed as: OFF switch for flavin mononucleotide, no ligand.
Where [2] appears, read: ligand present: flavin mononucleotide, designed as: OFF switch for flavin mononucleotide.
Setting [3] is: designed as: ON switch for flavin mononucleotide, no ligand.
The mark [4] stands for this setting: ligand present: flavin mononucleotide, designed as: ON switch for flavin mononucleotide.

In general, apparent Kd refers to a dissociation constant that holds for the conditions of the assay. Consider “AAGCUGUCAGGAUAUCGUUAAUUUAGUUGUUUGUAUUAGUUCGAGAAGGGACAUGAGGAUCACCCAUGUAUAUA”, for which the “apparent Kd” value reads like this: under setting [1], 37.8 nM; under setting [2], 76.8 nM.

For the sequence “AGGUGUAGAGGAUAUUCAUUCUUCCACAUGAGGAUCACCCAUGUCCUGGUCACCAAGGACGGAGAAGGCUACACCA”, the “apparent Kd” value stood at 70.2 nM under setting [1] and 38.1 nM under setting [2].

“AAUUAUUUACAGAAGGAGUAAGAUUUUGUAUUACUAGGAUAUGUUAACAUGAGGAUCACCCAUGUGUUUGUUGGUUUUUUAUGU”: the “apparent Kd” value under setting [1] turned out to be 16.1 nM and the “apparent Kd” value under setting [2] was 14.8 nM.

Regarding “GGGCCCGGAGGAUAUACAAUGGGCCCGGGAAAUUGGGCCCUACAUGAGGAUCACCCAUGUAGAAGGUUGGGCCC”, the “apparent Kd” value turned out to be 12.8 nM under setting [1] and 13.6 nM under setting [2].

On to “UGUGUGUGGCAGGAUAUGCAGGUAAUAAGACGGGUAGAAGGGUCUACAUGAGGAUCACCCAUGUGGCCGGUUGG”, for which the “apparent Kd” value runs as follows: under setting [1], 16.1 nM; under setting [2], 18.2 nM.

“AGCUCCGCGGCCACUUAUUGUGCACAUGAGGAUCACCCAUGUCAGGAUAUCCUUGAGCCUCACAAGGAGAAGGGACAUAAGGUU”: the “apparent Kd” value stood at 643 nM under setting [1] and 334 nM under setting [2].

Regarding “AAAUAAAGGACUAAGGAUAUAUCACAUGAAACAUGAGGAUCACCCAUGUAAUAAUACAAAGGGUGAUAGAAGGUAGUCCACAAACA”, the “apparent Kd” value was 55.7 nM under setting [3] and 20.5 nM under setting [4].

For “ACACUGUGAGGAUAUACAUGAGGAUCACCCAUGUUAAGGAAGUCGUGGUUAAUUUAAGGUAGAAGGCGCUUAUU”, the “apparent Kd” value under setting [1] amounted to 41.3 nM and the “apparent Kd” value under setting [2] came to 42.8 nM.

Take “GGACGUCACAUUAACAUGAGGAUCACCCAUGUCAAAAGACAUGAGGAUAUGGAUCCGAAAAGGAUCCAGAAGGCAUGGACGUCC”: the “apparent Kd” value under setting [3] came to 555 nM and the “apparent Kd” value under setting [4] was found to be 36.6 nM.

For “UGUCAUAUAUAGAAGGGUAGUAGGGUAUUACAUGAGGAUCACCCAUGUAUUAUAGGAUAUGUGUAUAGUUUUUAUUCAAGUAUA”, the “apparent Kd” value under setting [1] turned out to be 22.8 nM and the “apparent Kd” value under setting [2] stood at 17 nM.

Regarding “GCACGAGACUAAGGAUAUGGUGUAUCUACAUGAAACAUGAGGAUCACCCAUGUAGUAAGUAUGAUUCAGAAGGUAGAGACGUGC”, the “apparent Kd” value runs as follows: under setting [3], 49.7 nM; under setting [4], 23 nM.

In the case of “UUGUUGUCAGGAUAUCGUUAAUUUAAUUGUUUGUAUUAGUUCGAGAAGGGACAUGAGGAUCACCCAUGUUUGUU”, the “apparent Kd” value came to 34.5 nM under setting [1] and 73.5 nM under setting [2].

Consider “UAUAUAAUUAAGAGCUGGAACUCAACAUGAGGAUCACCCAUGUAGGAUAUCAGCACGAUAAGUGCUGAGAAGGACAUCCAGCUC”, for which the “apparent Kd” value came out at 16.6 nM under setting [1] and 17.8 nM under setting [2].

With “UCAUGAUAUGUAGGAUAUCACUUUAAUUGAUUAAUAUAUGAAUAUAGAAUUUGAGAAGGACAUUUACAUGAGGAUCACCCAUGU”, the “apparent Kd” value stood at 12.9 nM under setting [1] and 9.67 nM under setting [2].

For “GAUGGAGAGCAGGAUAUCUUGGGUAAGCAUCAUAGAGAAGGGCUCACAUGAGGAUCACCCAUGUGGUCCAAGAA”, the “apparent Kd” value is 14.2 nM under setting [1] and 56 nM under setting [2].

With “GACUGGCAGCUAGGAUAUGGGCGAUCACAUGAGGAUCACCCAUGUCAACAUCAAAACAAGAUUAACCAGAAGGAGCCGCGGGCU”, the “apparent Kd” value by setting is: under setting [3], 17.3 nM; under setting [4], 49.7 nM.

In the case of “UGUUGUAUUACAGGAUAUCUAUUAUUUUGAUUUAGAGAAGGGUAUUCACAUGAGGAUCACCCAUGUAUAUACGAGGAAGUUGUG”, the “apparent Kd” value by setting is: under setting [3], 47.7 nM; under setting [4], 47.9 nM.

Consider “CCUGCGGACAAAGGAUAUUGCGGUGGCCGGCUCAGUAAAUCUAGCCAACAUGAGGAUCACCCAUGUAAGAAGGUUGCCGUUGGU”, for which the “apparent Kd” value reads like this: under setting [1], 19.1 nM; under setting [2], 35.1 nM.

Regarding “UUGGGUUUGGGAGGAUAUGGGUAAAAUAAAGUACUAGAAGGCUUAAAUUAUUUUAUAGUUGUAUUACAUGAGGAUCACCCAUGU”, the “apparent Kd” value runs as follows: under setting [3], 13.6 nM; under setting [4], 10.4 nM.

Take “AGCUUCGAAGGAUAUCCAGGUCCAGACAUGAGGAUCACCCAUGUGGUGAAGACGUUACCCGGAGAAGGUUGUGAGU”: the “apparent Kd” value under setting [1] worked out at 70.5 nM and the “apparent Kd” value under setting [2] came to 61.7 nM.

Regarding “GUACCUUAUGAGAAGGCGAUCAUAAAACGUGAUCGAGGAUAUCAUGUAAACAUGAGGAUCACCCAUGUAUGGGUAUUAUGGUAC”, the “apparent Kd” value by setting is: under setting [3], 61.7 nM; under setting [4], 18.4 nM.

For the sequence “CACCGUUACACAGGAUAUCUUACAUGAGGAUCACCCAUGUAAUAAAUGAGAAUUUCGAAUGUAUUAGAGAAGGGUGGAAUCGGC”, the “apparent Kd” value by setting is: under setting [1], 37.7 nM; under setting [2], 90.2 nM.

On to “AACCGACAUGAGGAUCACCCAUGUCAGGAUAUGGACUGACACCCAAAGGGUGGAGGAACCAGAAGGGACUGGGC”, for which the “apparent Kd” value under setting [1] turned out to be 39.9 nM and the “apparent Kd” value under setting [2] was 101 nM.

For “GCCAUCGUAUGAGGAUAUGGCACCGCAACGGUGCCAGAAGGCAUGUCAAUAGACAUGAGGAUCACCCAUGUGUUAUCGAUGGCA”, the “apparent Kd” value reads like this: under setting [3], 153 nM; under setting [4], 13.9 nM.

“CCUCCCUGAGGAUAUCCACCCUCAUACAUGAGGAUCACCCAUGUUCAUCCCUGAGUACCCGGAGAAGGCAGAUUUC”: the “apparent Kd” value runs as follows: under setting [1], 168 nM; under setting [2], 148 nM.

As to “CUCUUGAGUCAGGAUAUCGUGAGGCUAAUAAUACGAGAAGGGACAACAUGAGGAUCACCCAUGUGGUCGAAGAG”, the “apparent Kd” value is, setting by setting: under setting [1], 32.9 nM; under setting [2], 78.3 nM.

Turning to “AGAUUCAUGGCCCGUUCGGGCCCACAUGAGGAUCACCCAUGUGAGGAUAUGAUGUACCUGAUUCAUCAGAAGGCGCAUGCGAAA”, the “apparent Kd” value turned out to be 7.32 nM under setting [1] and 20.5 nM under setting [2].

“GUUUCCAGAGGAUAUGCGAGGGUGUACCUCUAACAGCUCAAACAUGAGGAUCACCCAUGUAGAAGGCUGAUCAU”: the “apparent Kd” value was determined as 19.8 nM under setting [1] and 18.2 nM under setting [2].

As for “UUAAAUCAUGUAGGAUAUGCAUGGCGAAGCUACGCAGAAGGACAUGAGGAUCACCCAUGUUAUAGCUAGGCAGUUCCCUGGCAA”, the “apparent Kd” value came to 70.2 nM under setting [1] and 214 nM under setting [2].

As to “GGUGCACGCACAGGAUAUCCGGCGGAGCUCGUCGGAGAAGGGUGACAUGAGGAUCACCCAUGUACGUGCAGCCAAGUUUGAGAG”, the “apparent Kd” value runs as follows: under setting [3], 66.9 nM; under setting [4], 39.3 nM.

As for “AACGAGCUAGGAUAUGCACGGAAAAGCGUGGUCACUUAUGGACAUGAGGAUCACCCAUGUAGAAGGAGCGACGC”, the “apparent Kd” value worked out at 22.5 nM under setting [1] and 18.9 nM under setting [2].

“CACUUAGGCACAUGAGGAUCACCCAUGUCCCGGGAGCCGAGACAGGAUAUGUGCCUCGAAUGUGCACAGAAGGGUCUACUAUGU”: the “apparent Kd” value was found to be 165 nM under setting [3] and 229 nM under setting [4].

“AUGAGUGUAAUGAUUGAGCCACUGCAGGAUAUCACAUGAGGAUCACCCAUGUGUCAGCCUCGGAGUGAGAAGGGCGGUUUCUUA”: the “apparent Kd” value stood at 5.38 nM under setting [1] and 10.6 nM under setting [2].

Turning to “AGCGGCGCGGGCCACCGCAGGACCAGAAGGACAUGAGGAUCACCCAUGUAGCAGAACAGGGCGGUGUAGGAUAUGGCAGGCUCG”, the “apparent Kd” value under setting [1] is 22.5 nM and the “apparent Kd” value under setting [2] is 51.6 nM.

“UAGAUGGGAGGAUAUGCGUAGAUGCGGAUUCGUGUGGUGCUACAUGAGGAUCACCCAUGUAGAAGGCCCGUCUU”: the “apparent Kd” value under setting [1] turned out to be 14.4 nM and the “apparent Kd” value under setting [2] amounted to 22 nM.

For the sequence “ACCUCACAUGAGGAUCACCCAUGUUAGGAUAUCUCGGCGCCCUGUAGGCAGUAGCGCCAGAGAAGGAACGUGCA”, the “apparent Kd” value runs as follows: under setting [1], 24.3 nM; under setting [2], 25.2 nM.

Turning to “ACAUGAUAUGUAGGAUAUCACAACUUGUGUUAUAAAAUUGUAUUUUAGGAUUGAGAAGGACAUUUACAUGAGGAUCACCCAUGU”, the “apparent Kd” value runs as follows: under setting [1], 15.5 nM; under setting [2], 12.8 nM.

As for “UUAAAUCAUGUAGGAUAUGCAUGGCGAAGCUACGCAGAAGGACAUGAGGAUCACCCAUGUUCUGGCUACCGGAUACGGUGGCAA”, the “apparent Kd” value is, setting by setting: under setting [1], 20.6 nM; under setting [2], 83.6 nM.

As for “CCAGAGGAGUAGGAUAUAGGCCGCCAUCGGCGCCUAGAAGGGCUCACAUGAGGAUCACCCAUGUGAUGUUAGUU”, the “apparent Kd” value under setting [1] came to 17.5 nM and the “apparent Kd” value under setting [2] stood at 20 nM.

“AGUAACAGAGGAUAUACUGUUUUAUGUGUUUAUUGUUUUAAACAUGAGGAUCACCCAUGUAGAAGGCUGAAUAA”: the “apparent Kd” value stood at 30.9 nM under setting [1] and 26.9 nM under setting [2].

With “AAUUAGGUCACAGGAUAUACAACAACCAAUGCUGUAGAAGGGUGUCACAUACUUAGCUGACAUGAGGAUCACCCAUGUAUCCAC”, the “apparent Kd” value by setting is: under setting [3], 172 nM; under setting [4], 68.2 nM.

Consider “GAUGAGAGAGGAUAUACAUGAGGAUCACCCAUGUAAUUUUCGGACAUGGAAGCUGGAUGUAGAAGGCUCGCAUG”, for which the “apparent Kd” value came to 20 nM under setting [1] and 46.2 nM under setting [2].

In the case of “UAUAUAUAGUAAGGAUAUGUAUUAAUCUUAUAAACAGAAGGUACUGACAUGAGGAUCACCCAUGUUUUAGUGUGGGCAUGUAGA”, the “apparent Kd” value is, setting by setting: under setting [1], 78.1 nM; under setting [2], 103 nM.

For the sequence “AAUUGACACGUAGGAUAUCGAUCUAAUUUAAUUCGAGAAGGACGCACAUGAGGAUCACCCAUGUUUAAUGGAUUAGACAUGUUG”, the “apparent Kd” value under setting [1] was 162 nM and the “apparent Kd” value under setting [2] worked out at 328 nM.

Take “AGGAGGUCAGGAUAUGCUGCUCGUCACUUGCGUGAUGAGUAGCAGAAGGGACAUGAGGAUCACCCAUGUAAAAA”: the “apparent Kd” value amounted to 52.6 nM under setting [1] and 88.7 nM under setting [2].

For “GGGUUGGGAGGAUAUCCAAUAUAUGACAUGAGGAUCACCCAUGUUUCCACUCGUACCUCCGGAGAAGGCCCUUCCC”, the “apparent Kd” value by setting is: under setting [1], 19.3 nM; under setting [2], 20 nM.

Turning to “GGAAAUUAGCAAGGAUAUCGGCUUACUAUAACUUUAUGCCCUGGGACAUGAGGAUCACCCAUGUACGAGAAGGUGCUAACUACA”, the “apparent Kd” value reads like this: under setting [1], 23.6 nM; under setting [2], 36.9 nM.

As to “GCCAGGAUGUAAGGAUAUGCUGAGGAUAACUCAGCAGAAGGUACAUGAGGAUCACCCAUGUAAACCUAUAAUAAAUAACCUGGC”, the “apparent Kd” value runs as follows: under setting [1], 11 nM; under setting [2], 15.4 nM.
